The source made the active and inactive calls. The calls are words filed in the database; no cut-off is given here.
How the values were obtained:
[1] = test system: Rattus norvegicus; assay: Inhibition of 5-Hydroxy tryptamine accumulation in hemispheres of rat brain after subcutaneous administration; I= Inactive; type: functional, organism-based
[2] = test system: Rattus norvegicus; assay: Inhibition of 5-Hydroxy tryptamine accumulation in limbic part of rat brain after subcutaneous administration; I= Inactive; type: functional, organism-based
[3] = test system: Rattus norvegicus; assay: Inhibition of 5-Hydroxy tryptamine accumulation in striatum part of rat brain after subcutaneous administration; I= Inactive; type: functional, organism-based
[4] = test system: Rattus norvegicus; assay: Inhibition of dopamine accumulation in limbic part of rat brain after subcutaneous administration; type: functional; conditions: sc
[5] = test system: Rattus norvegicus; assay: Inhibition of dopamine accumulation in striatum part of rat brain after subcutaneous administration; type: functional; conditions: sc
[6] = test system: Rattus norvegicus; assay: Inhibition of 5-HTP accumulation in hemisphere of rat brain after subcutaneous administration of compound before 60 min to death; type: functional, organism-based
Method in brief: (§1)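 Nonpretreated rats were given each enantiomer sc 60 min before death. NSD 1015 (100 mg/kg ip) was given 30 min before death, and 5-HTP or Dopa accumulation was measured in brain regions. Values are means ± SEM, n = 4 (some groups n = 3). Statistics: ANOVA followed by Student's t test.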

[7] = test system: Rattus norvegicus; assay: Inhibition of 5-HTP accumulation in limbic part of rat brain after subcutaneous administration of compound before 60 min to death; type: functional, organism-based; conditions: Limbic system; method in brief: as §1
[8] = test system: Rattus norvegicus; assay: Inhibition of 5-Hydroxy Tryptamine accumulation in hemispheres of rat brain after subcutaneous administration; type: functional; conditions: sc
[9] = test system: Rattus norvegicus; assay: Inhibition of dopamine accumulation in limbic part of rat brain after subcutaneous administration; I= Inactive; type: functional, organism-based
[10] = test system: Rattus norvegicus; assay: Inhibition of dopamine accumulation in striatum part of rat brain after subcutaneous administration; I= Inactive; type: functional, organism-based
[11] = test system: Rattus norvegicus; assay: Inhibition of 5-Hydroxy Tryptamine accumulation in limbic part of rat brain after subcutaneous administration; type: functional; conditions: sc
[12] = test system: Rattus norvegicus; assay: Inhibition of 5-Hydroxy Tryptamine accumulation in striatum part of rat brain after subcutaneous administration; type: functional; conditions: sc
[13] = test system: Rattus norvegicus; assay: Inhibition of 5-Hydroxy tryptamine accumulation in hemispheres of rat brain after subcutaneous administration; type: functional; conditions: sc
[14] = test system: Rattus norvegicus; assay: Inhibition of 5-Hydroxy tryptamine accumulation in limbic part of rat brain after subcutaneous administration; type: functional; conditions: sc
[15] = test system: Rattus norvegicus; assay: Inhibition of 5-Hydroxy tryptamine accumulation in striatum part of rat brain after subcutaneous administration; type: functional; conditions: sc

Structure (SMILES) | ED50 [1] | ED50 [2] | ED50 [3] | ED50 [4] [µmol/kg] | ED50 [5] [µmol/kg] | Concentration [6] [ng/g] | Concentration [7] [ng/g] | ED50 [8] [µmol/kg] | ED50 [9] | ED50 [10] | ED50 [11] [µmol/kg] | ED50 [12] [µmol/kg] | ED50 [13] [µmol/kg] | ED50 [14] [µmol/kg] | ED50 [15] [µmol/kg]
CCCN(CCC)[C@@H]1CCc2ccc(O)cc2C1 | inactive | inactive | inactive | 0.18 | 0.17 | – | – | – | – | – | – | – | – | – | –
CCCN(CCC)[C@H]1CCc2cccc(O)c2C1 | – | – | – | – | – | 57 | 84 | 0.09 | inactive | inactive | 0.061 | 0.075 | – | – | –
CCCN(CCC)C1CCc2ccc(O)cc2C1 (centres undefined) | inactive | inactive | inactive | 0.027 | 0.03 | – | – | – | – | – | – | – | – | – | –
CCCN(CCC)C1CCc2c(O)cccc2C1 (centres undefined) [5-OH-DPAT] | inactive | inactive | inactive | 0.011 | 0.009 | – | – | – | – | – | – | – | – | – | –
CCCN(CCC)C1CCc2cccc(O)c2C1 (racemic) [8-OH-DPAT] | – | – | – | – | – | – | – | – | inactive | inactive | – | – | 0.068 | 0.048 | 0.045
CCCN(CCC)[C@@H]1CCc2cccc(O)c2C1 | – | – | – | – | – | 44 | 63 | – | inactive | inactive | – | – | 0.052 | 0.036 | 0.048
